“Also recorded” adds a separate entry of the source. Counter-ions that a name gives are not always drawn.
Tests used:
[1] = tested on: C3aR1; conditions: cited from earlier work
[2] = target: T1, m*C3aR1 (murinized hC3aR1) (Homo sapiens, UniProt Q16581, C420S/L413V/S400L/V103I/V419M); test: Tango β-arrestin recruitment assay, murinized hC3aR1; assay type: cell-based; conditions: ratio of EC50 hC3aR1 / m*C3aR1
T1 sequence (Q16581 1-482 V103I/S400L/L413V/V419M/C420S): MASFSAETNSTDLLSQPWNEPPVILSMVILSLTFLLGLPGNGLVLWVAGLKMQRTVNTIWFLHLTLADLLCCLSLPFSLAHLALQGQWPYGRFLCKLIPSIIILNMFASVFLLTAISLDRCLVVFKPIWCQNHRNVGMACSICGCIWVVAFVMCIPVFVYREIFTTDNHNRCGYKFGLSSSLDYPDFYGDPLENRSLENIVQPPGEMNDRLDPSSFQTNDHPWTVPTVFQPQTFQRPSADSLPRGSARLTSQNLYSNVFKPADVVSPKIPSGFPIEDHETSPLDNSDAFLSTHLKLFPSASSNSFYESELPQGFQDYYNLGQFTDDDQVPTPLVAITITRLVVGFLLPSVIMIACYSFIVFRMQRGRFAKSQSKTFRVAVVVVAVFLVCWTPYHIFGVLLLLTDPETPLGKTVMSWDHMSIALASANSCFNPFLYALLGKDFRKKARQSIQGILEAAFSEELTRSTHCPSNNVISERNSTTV

[3] = tested on: Ca45 2+ uptake in 3T3-L1 adipocytes; test: Ca45 2+ uptake assay in 3T3-L1 adipocytes; assay type: cell-based, mouse; conditions: differentiated 3T3-L1 adipocytes, 3 min, pH 7.4, 37°C; ISO 100 nM
How it was run: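 Differentiated adipocytes were washed twice, 15 min apart, at 37°C in 150 mM NaCl, 5 mM KCl, 2 mM CaCl2 and 10 mM HEPES, pH 7.4. They were then incubated 3 min in Ca-free buffer with 2 μCi 45Ca2+, peptide at several concentrations and isoproterenol 100 nM. Stop with ice-cold Ca-free buffer containing 2 mM EGTA and 1 mM LaCl3, then three washes. Lysis in 0.1% Triton X-100; scintillation counting, cpm/well.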

[4] = tested on: 3T3-L1 adipocytes; test: Lipolysis; assay type: cell-based, mouse; conditions: 1 h pretreatment, ISO 50 nM, no TLQP-21
How it was run: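 Adipocytes serum-starved 3 h in KRH buffer (HEPES 10 mM, CaCl2 2.2 mM, glucose 5.4 mM) with 1% fatty-acid-free BSA, then treated in KRH with 4% BSA. Inhibitors given as 1 h pretreatment (SKF-96365 dose series; AnC0A4 or KN-62 1 μM) before isoproterenol 50 nM. Medium heat-inactivated 60°C for 20 min. Free glycerol read colorimetrically at 540 nm, normalized to Bradford protein, fold over control.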

[5] = tested on: C3aR1 R161A, R340A and D417A mutants; conditions: R340A, and D417A mutations, ref Sun et al., 1999; cited from earlier work
[6] = tested on: [Ca2+]i in 3T3-L1 cells; test: Fluo-4 intracellular calcium in 3T3-L1 cells; assay type: cell-based, mouse; conditions: SKF-96365 20 μM; for effect of inhibitor on TLQP-21-induced [Ca2+]i increase: TLQP-21 10 μM
How it was run: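 Cells plated at 60% confluency on collagen-coated slides. Next day, loaded 30 min in HBSS with 2.5 μM Fluo-4 AM, washed 30 min, imaged live at 20X every second for 3 min. Agents added at 30 s; HBSS negative, ionomycin and UTP positive controls. Per-cell AUC over first 60 s, background-subtracted, basal-normalized, control-normalized, scaled 0–1; 8–50 cells, 2 experiments.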

Compound: HFHHALPPAR
- biological activity of modified or truncated peptides ([1]; ref Cero et al., 2014): only retained minimal biological activity

Compound: C3a63–77: C3aR1 agonist C3a63–77 (LRRQHARASHLGLAR; C3a anaphylatoxin; UniProt P01024 734-748, looked up, fragment)
- increase in β-arrestin potency at m*C3aR1 versus hC3aR1 [2]: 8.5 fold

Compound: CC(C)NCC(O)c1ccc(O)c(O)c1 (centres unmarked) [ISO, Isoproterenol hydrochloride]
- Ca45 2+ uptake from the medium [3]: did not increase Ca45^2+ uptake under our experimental conditions and did not potentiate TLQP-21-mediated effects; also recorded: does not modify TLQP-21-induced Ca45^2+ uptake from the medium

Compound: CN([C@@H](Cc1ccc(OS(=O)(=O)c2cccc3cnccc23)cc1)C(=O)N1CCN(c2ccccc2)CC1)S(=O)(=O)c1cccc2cnccc12 [KN-62]
- effect of inhibitor on basal or ISO-induced lipolysis [4]: without affecting basal or ISO-induced lipolysis per se

Compound: RRRHFHHALPPAR
- biological activity of truncated peptide ([1]; ref Rivolta et al., 2017): retains full biological activity

Compound: C3a: 77-amino-acid, full-length C3a; in b45 apparently the C3a63–77 peptide
- increase in β-arrestin potency at m*C3aR1 versus hC3aR1 [2]: 8.5 fold
- C3a binding affinity to C3aR1 mutants [5]: complete loss of C3a binding affinity to C3aR1

Compound: NC(N)=NCCC[C@H](NC(=O)COCC(c1ccccc1)c1ccccc1)C(=O)O [SB290157]
- effect of inhibitor on TLQP-21-induced [Ca2+]i increase [6]: antagonized TLQP-21-mediated calcium influx; also recorded: this effect is antagonized by the C3aR1 antagonist SB290157

Compound: COc1ccc(CCCOC(Cn2ccnc2)c2ccc(OC)cc2)cc1 (centres unmarked) [SKF-96365]
- effect of inhibitor on basal or ISO-induced lipolysis [4]: without affecting basal or ISO-induced lipolysis
- basal fluorescence (Fluo-4) [6]: mild SKF-96365-induced elevation of basal fluorescence
- effect of inhibitor on TLQP-21-induced [Ca2+]i increase [6]: TLQP-21-induced increase in [Ca^2+]i, measured by Fluo-4 fluorescence, is blocked; also recorded: blocked the TLQP-21-induced increase in [Ca^2+]i
